≈ marks a conversion by molar mass, not a printed value. Calls of active or inactive are those of the source. No cut-off for these calls is given here.
Experiments:
[1] = system: Mycobacterium tuberculosis; assay: Antimycobacterial activity against Mycobacterium tuberculosis H37Rv assessed as decreased synthesis of methoxy-mycolic acid at 1.5 to 6 ug/ml incubated for 24 hrs in presence of 14C acetate by TLC analysis; type: functional, organism-based; conditions: dose 1.5-6 µg/ml
Procedure, shortened: (§1)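 Mtb H37Rv cultures exposed to 0, 1.5, 3 or 6 μg/ml compound or its sodium salt for 24 h. 14C acetate then added and cells grown a further 24 h. Lipids and mycolic acids extracted; fatty acids derivatized to methyl esters. Separated by TLC on standard or AgNO3-impregnated plates in Solvent IV and visualized by autoradiography.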

[2] = system: Mycobacterium tuberculosis; assay: Antimycobacterial activity against Mycobacterium tuberculosis H37Rv infected in mouse assessed as reduction in colony formation in spleen at 50 mg/kg administered for 28 days; type: functional, organism-based; conditions: time 28.0 day
Procedure, shortened: (§2)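 Mice infected intranasally with Mtb H37Rv; infection allowed to develop four weeks. Then dosed for 28 days with sodium salt forms as water solution by gastric tube. Lung and spleen CFU determined and compared with untreated control group.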

[3] = system: Mycobacterium tuberculosis; assay: Antimycobacterial activity against Mycobacterium tuberculosis H37Rv at 1 times MIC measured after 15 days in presence of methionine by alamar blue staining based microplate analysis; type: functional, organism-based; conditions: time 15.0 day
[4] = system: Mycobacterium tuberculosis; assay: Antimycobacterial activity against Mycobacterium tuberculosis H37Rv assessed as decreased synthesis of tri-acylglyerols at 1.5 to 6 ug/ml incubated for 24 hrs in presence of 14C acetate by TLC analysis; type: functional, organism-based; conditions: dose 1.5-6 µg/ml; procedure, shortened: as §1
[5] = system: Mycobacterium tuberculosis; assay: Antimycobacterial activity against Mycobacterium tuberculosis H37Rv assessed as change in trehalose monomycolates production at 1.5 to 6 ug/ml incubated for 24 hrs in presence of 14C acetate by TLC analysis; type: functional, organism-based; conditions: dose 1.5-6 µg/ml; procedure, shortened: as §1
[6] = system: Mycobacterium tuberculosis; assay: Antimycobacterial activity against Mycobacterium tuberculosis H37Rv assessed as change in trehalose dimycolates production at 1.5 to 6 ug/ml incubated for 24 hrs in presence of 14C acetate by TLC analysis; type: functional, organism-based; conditions: dose 1.5-6 µg/ml; procedure, shortened: as §1
[7] = system: Mycobacterium tuberculosis; assay: Antimycobacterial activity against Mycobacterium tuberculosis H37Rv infected in mouse assessed as reduction in colony formation in lungs at 50 mg/kg administered for 28 days; type: functional, organism-based; conditions: time 28.0 day; procedure, shortened: as §2
[8] = system: Mycobacterium tuberculosis; assay: Antimycobacterial activity against Mycobacterium tuberculosis H37Rv assessed as decreased synthesis of cyclopropyl-mycolic acid at 1.5 to 6 ug/ml incubated for 24 hrs in presence of 14C acetate by TLC analysis; type: functional, organism-based; conditions: dose 1.5-6 µg/ml; procedure, shortened: as §1
[9] = system: Mycobacterium tuberculosis; assay: Antimycobacterial activity against Mycobacterium tuberculosis H37Rv assessed as change in phospholipid production at 1.5 to 6 ug/ml incubated for 24 hrs in presence of 14C acetate by TLC analysis; type: functional, organism-based; conditions: dose 1.5-6 µg/ml; procedure, shortened: as §1
Mycobacterium kansasii = assay: Antimycobacterial activity against Mycobacterium kansasii by alamar blue staining based microplate analysis; type: functional
Procedure, shortened: (§3)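 Microplate Alamar Blue assay, one of six mycobacterial strains tested (Mtb H37Rv, Mtb H37Ra, M. kansasii, M. avium, M. smegmatis, M. aurum); value reported as MIC.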

[10] = Selectivity index, ratio of IC50 for cytotoxicity against human HepG2 cells to MIC for antimycobacterial activity against Mycobacterium tuberculosis H37Rv; type: toxicity, cell-based; conditions: read-out: Selectivity Index
Mycolicibacterium aurum = assay: Antimycobacterial activity against Mycobacterium aurum by alamar blue staining based microplate analysis; type: functional; procedure, shortened: as §3
[11] = Cytotoxicity against human HepG2 cells assessed as inhibition of cell viability; type: toxicity, cell-based
[12] = Drug metabolism in human liver microsomes assessed as M1 metabolite formation at 90 uM incubated for 3 hrs; type: ADME, Microsome
Procedure, shortened: (§4)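 Phase I metabolite identification: ammonium salt of the compound (for solubility) or its lactone, 90 μM, incubated with human liver microsomes for 3 h; metabolites detected by HPLC-MS, positive ion mode, by m/z.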

[13] = system: Mycobacterium tuberculosis; assay: Antimycobacterial activity against Mycobacterium tuberculosis H37Rv by alamar blue staining based microplate analysis; type: functional
Procedure, shortened: (§5)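 Microplate Alamar Blue assay. MIC values read at pH 6.6 (neutral). One acidic-pH test at pH 5.6 is footnoted separately.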

[14] = system: Mycobacterium tuberculosis; assay: Antimycobacterial activity against Mycobacterium tuberculosis H37Ra by alamar blue staining based microplate analysis; type: functional; procedure, shortened: as §5
[15] = system: Mycobacterium tuberculosis; assay: Antimycobacterial activity against Mycobacterium tuberculosis MAT1 by alamar blue staining based microplate analysis; type: functional
Mycobacterium avium = assay: Antimycobacterial activity against Mycobacterium avium by alamar blue staining based microplate analysis; type: functional; procedure, shortened: as §5
[16] = Metabolic stability in human liver microsomes assessed as intrinsic clearance at 3 uM incubated for 45 mins by HPLC analysis; type: ADME, Microsome; conditions: read-out: CLH
Procedure, shortened: (§6)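 Ammonium salt or lactone, 3 μM, incubated with human liver microsomes at physiological pH; reactions stopped at 0, 5, 15, 30 and 45 min and analysed by HPLC-MS; k, t1/2 and intrinsic clearance calculated from the HPLC-MS records.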

[17] = Metabolic stability in human liver microsomes assessed as half life at 3 uM incubated for 45 mins by HPLC-MS analysis; type: ADME, Microsome; procedure, shortened: as §6
[18] = system: Mycolicibacterium smegmatis; assay: Antimycobacterial activity against Mycobacterium smegmatis by alamar blue staining based microplate analysis; type: functional; procedure, shortened: as §3
[19] = Drug metabolism in human liver microsomes assessed as M2 metabolite formation at 90 uM incubated for 3 hrs; type: ADME, Microsome; procedure, shortened: as §4
[20] = system: Mycobacterium tuberculosis; assay: Antimycobacterial activity against Mycobacterium tuberculosis IZAK by alamar blue staining based microplate analysis; type: functional
[21] = Drug metabolism in human liver microsomes assessed as M3 metabolite formation at 90 uM incubated for 3 hrs; type: ADME, Microsome; procedure, shortened: as §4
[22] = system: Mycobacterium tuberculosis; assay: Antimycobacterial activity against Mycobacterium tuberculosis H37Rv at 40 times MIC measured after 15 days in presence of methionine by alamar blue staining based microplate analysis; type: functional, organism-based; conditions: time 15.0 day

O=C(Nc1ccc(C(=O)O)c(O)c1)c1ccc2ccccc2n1 [listing 1 of 2 here]
Activity [1]: Active
Activity [2]: Active
Activity [3]: inactive
Activity [4]: Active
Activity [5]: inactive
Activity [6]: inactive
Activity [7]: inactive
Activity [8]: Active
Activity [9]: inactive

O=C(Nc1ccc2c(c1)OCOC2=O)c1ccc2ccccc2n1
MIC (Mycobacterium kansasii): > 100 µg/mL
selectivity ratio [10]: > 5.1
MIC (Mycolicibacterium aurum): ≥ 250 µg/mL
IC50 [11]: > 0.025 mM
Drug metabolism [12]: Metabolite_Detected
MIC [13]: 1.56 µg/mL (≈ 4.87 µM)
MIC [14]: 1.98 µg/mL (≈ 6.18 µM)
MIC [15]: 50 µg/mL (≈ 156 µM)
MIC (Mycobacterium avium): > 100 µg/mL
microsomal CLint at 3 µM [16]: 122 µL/min/mg
half-life at 3 µM [17]: 0.183 h
MIC [18]: ≥ 250 µg/mL
Drug metabolism [19]: Metabolite_Detected
MIC [20]: 50 µg/mL (≈ 156 µM)
Drug metabolism [21]: Metabolite_Detected

Nc1ccc(C(=O)O)c(O)c1 [AMINOSALICYLIC ACID]
selectivity ratio [10]: 62.1
MIC (Mycolicibacterium aurum): 250 µg/mL (≈ 1630 µM)
IC50 [11]: > 1.27 mM
MIC [13]: 3.13 µg/mL (≈ 20.4 µM)
MIC [14]: 0.25 µg/mL (≈ 1.63 µM)
MIC (Mycobacterium avium): 3.13 µg/mL (≈ 20.4 µM)
MIC [18]: 500 µg/mL (≈ 3270 µM)
Activity [22]: inactive

O=C(Nc1ccc(C(=O)O)c(O)c1)c1ccc2ccccc2n1 [listing 2 of 2 here]
MIC (Mycobacterium kansasii): 100 µg/mL (≈ 324 µM)
selectivity ratio [10]: 198
MIC (Mycolicibacterium aurum): 15.6 µg/mL (≈ 50.7 µM)
IC50 [11]: > 1 mM
Drug metabolism [12]: Metabolite_Detected
MIC [13]: 1.56 µg/mL (≈ 5.06 µM)
MIC [14]: 31.2 µg/mL (≈ 101 µM)
MIC [15]: 12.5 µg/mL (≈ 40.5 µM)
MIC (Mycobacterium avium): 100 µg/mL (≈ 324 µM)
microsomal CLint at 3 µM [16]: 2.2 µL/min/mg
half-life at 3 µM [17]: 10.5 h
MIC [18]: 31.2 µg/mL (≈ 101 µM)
Drug metabolism [19]: Metabolite_Detected
MIC [20]: 6.25 µg/mL (≈ 20.3 µM)

O=C(Nc1ccc(C(=O)O)c(O)c1)c1ccc(Cl)nc1
MIC (Mycobacterium kansasii): 12.5 µg/mL (≈ 42.7 µM)
selectivity ratio [10]: 188
Activity [2]: Active
MIC (Mycolicibacterium aurum): ≥ 250 µg/mL
IC50 [11]: > 1 mM
MIC [13]: 1.56 µg/mL (≈ 5.33 µM)
MIC [14]: 125 µg/mL (≈ 427 µM)
MIC (Mycobacterium avium): 100 µg/mL (≈ 342 µM)
Activity [7]: inactive
MIC [18]: ≥ 250 µg/mL

— ChEMBL document CHEMBL5625173, “Antimycobacterial pyridine carboxamides: From design to in vivo activity” (Eur J Med Chem, 2023)
